Assay results reported in ChEMBL document CHEMBL1135968, “The effect of a phosphodiester linking group on albumin binding, blood half-life, and relaxivity of intravascular diethylenetriaminepentaacetato aquo gadolinium(III) MRI contrast agents” (J Med Chem, 2002).

Columns and labels:
[1] = species on record: Rattus norvegicus; test: Volume of distribution, steady state in rat; type: ADME, organism-based; conditions: in vivo
Method in brief: (§1)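 Unanesthetized male Sprague-Dawley rats (150-250 g, n = 2-5) received 153Gd-labeled chelate via tail vein catheter at 0.1 mmol/kg. Plasma was separated from heparinized blood and Gd was measured by ICP. Concentration-time data were fitted biexponentially. Elimination half-life = 0.693/β and Vd = dose/B. AUC 0-30 min was computed per animal by the trapezoidal rule. Values are mean ± 1 SD.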

[2] = species on record: Rattus norvegicus; test: Percent of biliary excretion measured in 24 hr in rat; type: ADME, organism-based, Bile; conditions: in vivo
Method in brief: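 Rats were dosed i.v. at 0.1 mmol/kg with 153Gd-labeled chelate (male Sprague-Dawley, 150-250 g) and housed in metabolic cages to collect urine and feces. They were sacrificed at 24 h. Tissues and excreta were gamma counted, and % injected dose = sample CPM / injected CPM × 100.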

[3] = species on record: Rattus norvegicus; test: Elimination of half-life in rat; type: ADME, organism-based; conditions: in vivo; method in brief: as §1
[4] = Relaxivity, measured in phosphate buffer saline (PBS); type: ADME
Method in brief: (§2)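 T1 was read at 20 MHz (0.47 T) and 37 °C, in triplicate, with recycle delay 5× T1. Five sequential additions of 1–10 mM chelate were titrated into PBS (10 mM phosphate, 150 mM NaCl, pH 7.4) or into 4.5% HSA (fraction V) in PBS. r1 was taken from the titration.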

[5] = Area under plasma 1/T1 versus time curve, 0-30 min; type: ADME, cell-free; parameters: concentration or dose not given beside the values
Method in brief: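 Male Sprague-Dawley rats (150-250 g, n = 2-5, unanesthetized) were given 0.1 mmol/kg 153Gd chelate i.v. by tail vein catheter. Plasma water T1 was measured on a Minispec in triplicate, and plasma Δ1/T1 was followed over time. AUC 0-30 min was calculated per animal by the trapezoidal rule. Values are mean ± 1 SD.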

[6] = Area under concentration versus time curve, 0-30 min; type: ADME; parameters: time < 0.5 hr; conditions: 0.5 h; method in brief: as §1
[7] = biological target: T1, Albumin (Homo sapiens, UniProt P02768); test: Observed relaxivity bound to human serum albumin (4.5%); method in brief: as §2
T1 sequence (P02768 whole entry): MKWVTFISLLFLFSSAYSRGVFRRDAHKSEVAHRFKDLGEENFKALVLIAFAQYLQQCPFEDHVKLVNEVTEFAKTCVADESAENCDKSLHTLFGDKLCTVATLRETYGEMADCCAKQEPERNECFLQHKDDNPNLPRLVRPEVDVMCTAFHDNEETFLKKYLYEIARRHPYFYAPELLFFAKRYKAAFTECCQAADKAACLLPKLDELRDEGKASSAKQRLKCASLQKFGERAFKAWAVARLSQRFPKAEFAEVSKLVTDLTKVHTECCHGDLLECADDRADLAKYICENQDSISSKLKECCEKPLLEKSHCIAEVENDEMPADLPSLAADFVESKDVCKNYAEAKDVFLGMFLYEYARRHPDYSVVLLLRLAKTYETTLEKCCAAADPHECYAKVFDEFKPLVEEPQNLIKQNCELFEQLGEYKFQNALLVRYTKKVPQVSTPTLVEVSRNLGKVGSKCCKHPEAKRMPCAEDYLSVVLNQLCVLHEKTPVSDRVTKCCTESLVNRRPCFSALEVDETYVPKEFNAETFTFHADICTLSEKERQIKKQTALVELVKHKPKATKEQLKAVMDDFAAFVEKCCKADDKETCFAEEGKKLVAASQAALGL

[8] = biological target: T1, Albumin; test: Percentage of compound (0.1 mM) bound to human serum albumin (4.5%); conditions: 100 µM
Method in brief: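 Ultrafiltration, in duplicate. 153Gd-labeled chelate was added to 4.5% HSA to 0.1 mM total Gd. An aliquot was counted, and 400 μL was centrifuged through a 5000 NMWL filter at room temperature (22 ± 1 °C). The unbound fraction came from filtrate counts.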

Substance | Vdss [1] | Excretion [2] | T1/2 beta [3] | Relaxivity [4] | AUC 1/T1 [5] | AUC conc [6] | Observed relaxivity [7] | Bound [8]
Bis-[N-methyl-D-glucamine]-{(2-((2-naphthyl)methyl)-diethylenetriaminepentaacetato)(aquo)-gadolinium (III)} | 0.44 L/kg | 64.3% | 6.8 min | 5.5 mM⁻¹ s⁻¹ | 40.1 s-1 min | 43 µM·h | 16.3 mM⁻¹ s⁻¹ | 30%
DIETHYLENETRIAMINEPENTAACETATO AQUO GADOLINIUM (III) | 0.28 L/kg | 6.3% | 15.4 min | 4.6 mM⁻¹ s⁻¹ | 46.4 s-1 min | 104 µM·h | 4.6 mM⁻¹ s⁻¹ | 0%

Other lines, results leading:

Vdss [1] | Excretion [2] | T1/2 beta [3] | Relaxivity [4] | AUC 1/T1 [5] | AUC conc [6] | Observed relaxivity [7] | Bound [8] | Substance
0.62 L/kg | 66.9% | 6.2 min | 5.9 mM⁻¹ s⁻¹ | 69.7 s-1 min | 51 µM·h | 20.7 mM⁻¹ s⁻¹ | 44% | Bis-[N-methyl-D-glucamine]-{(2-(octyldiethylenetriamine)diethylenetriaminepentaacetato)(aquo)-gadolinium (III)}
0.32 L/kg | 17% | 14.3 min | 6 mM⁻¹ s⁻¹ | 94.2 s-1 min | 92.8 µM·h | 19.5 mM⁻¹ s⁻¹ | 40% | Tris-[N-methyl-D-glucamine]-{(2-(R)-[(2-(1-naphthyl)-ethyl)phosphonooxymethyl]diethylenetriaminepentaacetato)(aquo)-gadolinium (III)}
0.31 L/kg | 17.7% | 14.3 min | 6.1 mM⁻¹ s⁻¹ | 150 s-1 min | 99.3 µM·h | – | 54% | Tris-[N-methyl-D-glucamine]-{(2-(R)-[octylphosphonooxymethyl]diethylenetriaminepentaacetato)(aquo)-gadolinium (III)}
0.24 L/kg | 15.8% | 23.1 min | 6.6 mM⁻¹ s⁻¹ | 285 s-1 min | 156 µM·h | 42 mM⁻¹ s⁻¹ | 88% | Trisodium-{(2-(R)-[(4,4-diphenylcyclohexyl)phosphonooxymethyl]diethylenetriaminepentaacetato)(aquo)-gadolinium (III)}
